In paper PMC6810698 (European journal of nuclear medicine and molecular imaging, 2019):
Where two headings read alike, the source gives them in different places.

Assays:
[1] = molecular target: T1, SV2A (Macaca mulatta, UniProt H9EQH8); format: in vivo, rhesus monkeys (Macaca mulatta); details: for Regional distribution volume (VT): 1TC model; for Regional non-displaceable binding potential (BPND): baseline scans (n = 4), reference region centrum semiovale
In short: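 Fasted rhesus monkeys were immobilised with ketamine (10 mg/kg im) and maintained on isoflurane (1.5–2.5% in oxygen). Radiotracer was infused iv over 3 min after a transmission scan, and dynamic list-mode data were collected for 120 min. MR-defined ROIs gave time–activity curves. VT came from a 1TC model with metabolite-corrected arterial plasma input, and BPND from VT with centrum semiovale as reference.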

[2] = molecular target: human SV2A protein; details: cited from earlier work
[3] = molecular target: T1, SV2A; details: same dose of UCB-J (0.15 mg/kg), measured with [^11C]UCB-J; cited from earlier work
[4] = molecular target: T1, SV2A; test: SV2A occupancy from occupancy plot; format: in vivo, rhesus monkeys (Macaca mulatta); details: 0.15 mg/kg UCB-J, 10 min before 5-[^18F]UCB-J injection
In short: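 Baseline and blocking PET scans were run with iv radiotracer and arterial input. Regional VT came from 1TC kinetic modelling. Occupancy was derived from an occupancy plot of baseline regional VT against the baseline-minus-blocking VT difference.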

[5] = Plasma metabolite analysis; format: in vivo, rhesus monkeys (Macaca mulatta); details: 30 min after injection; rhesus monkey arterial plasma; n = 4
[6] = Radiotracer free fraction; format: in vitro ADME, rhesus monkeys (Macaca mulatta); details: ultrafiltration; rhesus monkey plasma; n = 4
In short: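 Plasma ultrafiltration was used. fP was taken as filtrate radioactivity concentration divided by total plasma activity, measured in triplicate per scan.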

[7] = baseline scan, centrum semiovale
[8] = baseline scan, cingulate cortex
[9] = baseline scan, nucleus accumbens
[10] = baseline scan, occipital cortex

T1 sequence (H9EQH8 1-742): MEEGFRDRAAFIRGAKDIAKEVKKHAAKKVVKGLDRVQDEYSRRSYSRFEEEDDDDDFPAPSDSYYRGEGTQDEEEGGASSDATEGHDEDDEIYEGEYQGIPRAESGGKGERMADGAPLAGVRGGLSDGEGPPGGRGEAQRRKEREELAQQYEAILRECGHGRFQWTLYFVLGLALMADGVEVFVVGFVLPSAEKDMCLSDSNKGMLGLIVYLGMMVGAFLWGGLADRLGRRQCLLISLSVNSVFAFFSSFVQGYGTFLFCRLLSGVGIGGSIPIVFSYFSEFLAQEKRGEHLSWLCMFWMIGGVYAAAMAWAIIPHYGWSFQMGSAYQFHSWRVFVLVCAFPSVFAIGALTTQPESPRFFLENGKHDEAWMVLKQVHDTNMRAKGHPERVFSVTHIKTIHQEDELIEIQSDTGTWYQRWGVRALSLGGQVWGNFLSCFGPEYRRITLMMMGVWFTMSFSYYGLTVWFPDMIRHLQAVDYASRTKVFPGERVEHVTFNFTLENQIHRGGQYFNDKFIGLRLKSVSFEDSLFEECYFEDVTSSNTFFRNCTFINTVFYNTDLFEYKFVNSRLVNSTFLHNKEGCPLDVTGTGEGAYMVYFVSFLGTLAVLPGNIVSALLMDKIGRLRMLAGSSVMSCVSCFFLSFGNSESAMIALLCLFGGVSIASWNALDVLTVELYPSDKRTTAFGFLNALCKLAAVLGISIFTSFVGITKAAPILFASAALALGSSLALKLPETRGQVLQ

Row | SMILES | Regional distribution volume (VT) ([1]; baseline scan, amygdala) | Regional distribution volume (VT) ([1]; baseline scan, brainstem) | Regional distribution volume (VT) ([1]; baseline scan, caudate) | Regional distribution volume (VT) [1, 7] | Regional distribution volume (VT) ([1]; baseline scan, cerebellum) | Regional distribution volume (VT) [1, 8] | Regional distribution volume (VT) ([1]; baseline scan, frontal cortex) | Regional distribution volume (VT) ([1]; baseline scan, globus pallidus) | Regional distribution volume (VT) ([1]; baseline scan, hippocampus) | Regional distribution volume (VT) ([1]; baseline scan, insula) | Regional distribution volume (VT) [1, 9] | Regional distribution volume (VT) [1, 10] | Regional distribution volume (VT) ([1]; baseline scan, pons) | Regional distribution volume (VT) ([1]; baseline scan, putamen) | Regional distribution volume (VT) ([1]; baseline scan, temporal cortex) | Regional distribution volume (VT) ([1]; baseline scan, thalamus) | pIC50, binding affinity to human SV2A protein [2] | further results
1 | CC[C@@H](C(N)=O)N1CCCC1=O [levetiracetam] | – | – | – | – | – | – | – | – | – | – | – | – | – | – | – | – | – | displacement of [^18F]UCB-J binding ([1]; levetiracetam 30 mg/kg i.v. at 90 min after radiotracer administration, 180-min scan with 5-[^18F]UCB-J): rapid reduction in radiotracer binding
2 | Cc1cnccc1CN1C[C@H](c2cc(F)c(F)c([18F])c2)CC1=O [(S)-5-[^18F]3, 4-(3,4-Difluoro-5-(fluoro-^18F)phenyl)-1-((3-methylpyridin-4-yl)methyl)pyrrolidin-2-one] | 5.0 mL/cm^−3 | 5.7 mL/cm^−3 | 6.6 mL/cm^−3 | 6.9 mL/cm^−3 | 5.7 mL/cm^−3 | 7.2 mL/cm^−3 | 7.2 mL/cm^−3 | 6.3 mL/cm^−3 | 5.7 mL/cm^−3 | 6.8 mL/cm^−3 | 6.3 mL/cm^−3 | 6.6 mL/cm^−3 | 6.1 mL/cm^−3 | 6.6 mL/cm^−3 | 6.5 mL/cm^−3 | 6.3 mL/cm^−3 | – | specific binding in brain ([1]; baseline scan, n = 1): lack of specific binding
3 | Cc1cnccc1CN1C[C@@H](c2cc(F)c(F)c(F)c2)CC1=O [UCB-J] | – | – | – | – | – | – | – | – | – | – | – | – | – | – | – | – | 8.2 | SV2A occupancy by UCB-J [3]: 87%; SV2A occupancy by UCB-J [4]: 73%
4 | [11CH3]c1cnccc1CN1C[C@@H](c2cc(F)c(F)c(F)c2)CC1=O [[^11C]UCB-J] | 24.1 ± 2.2 mL/cm^−3 | 20.1 ± 2.8 mL/cm^−3 | 40.3 ± 6.1 mL/cm^−3 | 11.1 ± 1.6 mL/cm^−3 | 30.5 ± 3.5 mL/cm^−3 | 47.3 ± 7.5 mL/cm^−3 | 48.9 ± 7.4 mL/cm^−3 | 24.5 ± 3.1 mL/cm^−3 | 31.3 ± 2.3 mL/cm^−3 | 47.7 ± 7.5 mL/cm^−3 | 45.7 ± 6.2 mL/cm^−3 | 45.1 ± 6.9 mL/cm^−3 | 19.8 ± 2.7 mL/cm^−3 | 40.1 ± 6.8 mL/cm^−3 | 42.8 ± 6.7 mL/cm^−3 | 36.2 ± 5.2 mL/cm^−3 | – | Regional non-displaceable binding potential (BPND) ([1]; amygdala): 1.2 ± 0.4; Regional non-displaceable binding potential (BPND) ([1]; brainstem): 0.8 ± 0.2; Regional non-displaceable binding potential (BPND) ([1]; caudate): 2.7 ± 0.7; Regional non-displaceable binding potential (BPND) ([1]; cerebellum): 1.8 ± 0.3; Regional non-displaceable binding potential (BPND) ([1]; cingulate cortex): 3.3 ± 0.9; Regional non-displaceable binding potential (BPND) ([1]; frontal cortex): 3.5 ± 0.9; Regional non-displaceable binding potential (BPND) ([1]; globus pallidus): 1.2 ± 0.2; Regional non-displaceable binding potential (BPND) ([1]; hippocampus): 1.9 ± 0.3; Regional non-displaceable binding potential (BPND) ([1]; insula): 3.3 ± 0.8; Regional non-displaceable binding potential (BPND) ([1]; nucleus accumbens): 3.2 ± 0.7; Regional non-displaceable binding potential (BPND) ([1]; occipital cortex): 3.1 ± 0.7; Regional non-displaceable binding potential (BPND) ([1]; pons): 0.8 ± 0.2; Regional non-displaceable binding potential (BPND) ([1]; putamen): 2.6 ± 0.5; Regional non-displaceable binding potential (BPND) ([1]; temporal cortex): 2.9 ± 0.6; Regional non-displaceable binding potential (BPND) ([1]; thalamus): 2.3 ± 0.7; BPND values in all brain regions ([1]; baseline scans, all brain regions): > 0.75; intact parent radiotracer in plasma (parent fraction) [5]: 47 ± 12%; plasma free fraction (fp) [6]: 43 ± 5%
5 | Cc1cnccc1CN1C[C@H](c2cc(F)c(F)c(F)c2)CC1=O [(S)-enantiomer] | – | – | – | – | – | – | – | – | – | – | – | – | – | – | – | – | 7.1 | –
